These results are taken from article PMC3665005 (Gene therapy, 2012).

This experiment deals with luciferase expression in liver. As to the kind of experiment: HD-stimulated expression after tail vein dosing, luciferase in liver by BLI. It is filed as in vivo, mice. The settings on record: HD-stimulation, 5 min delay, 1 μg pGL3, 0.8 nmol peptide. In a few lines: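 Albino ICR mice (three per group) received polyplex (1 μg pGL3, 0.8 nmol PEGylated peptide) in 50 μl HBM (5 mM Hepes, 0.27 M mannitol, pH 7.4) by tail vein. Saline at 9 wt/vol% body weight (1.8-2.25 ml) was given by tail vein over 5 sec. At 24 hrs, liver BLI under 3% isofluorane, 5 min after i.p. D-luciferin (2.4 mg). Mean and standard deviation reported.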

With (Acr-DLys4)3-Acr-DLys-Cys-PEG [4D], the “fold lower gene transfer relative to peptide 4 polyplexes” value came to 5 fold.
For the substance (Acr-DLys)3-Acr-DLys-Cys-PEG [1D], the “gene transfer compared with peptide 1 polyplexes (in words)” value is “equivalent”.
